Screening results from PubChem BioAssay.
In the library only some 2.3% were active in any assay of this set; here they are far more common.
TRPC6 act: mouse TRPC6 channel activators, primary screen, cell-based, HEK293, membrane potential dye; HEK293-TRPC6 membrane potential dye fluorescence; hits give high values; B-score at 10 µM; 0.13% of 310,000 active; AID 2550, 2010;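 active = B-score of the integrated fluorescence ratio above library mean plus 3 SD, and starting fluorescence ratio within library mean plus 5 SD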;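 also: higher score means more depolarization so channel activation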
TRPC6 inhibitor: mouse TRPC6 channel inhibitors, primary screen, cell-based, HEK293, membrane potential dye; Short transient receptor potential channel 6 (Mus musculus), Q61143; ACh-evoked depolarization; hits give low values; B-score at 10 µM; 1.1% of 310,000 active; AID 2553, 2010;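 active = B-score under library mean minus 3 SD, initial fluorescence not abnormally high, positive integrated signal ratio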;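 also: B-score derived from integrated fluorescence ratio over the kinetic read; more negative B-score means stronger inhibition of depolarization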
TRPC4 act: activators of mouse TRPC4 channel, primary screen, Fluo4 calcium, HEK293 TRPC4beta/mu-opioid cells; Short transient receptor potential channel 4 (Mus musculus), Q9QUQ5; Fluo4 calcium fluorescence; hits give high values; B-score at 10 µM; 0.49% of 310,000 active;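 active = B-score above 5 SD of library B-scores, and initial fluorescence ratio not above library mean plus 5 SD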;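 also: positive B-score marks a calcium rise read as TRPC4 activation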
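Test system: HEK293 cells stably co-expressing mouse TRPC4beta and mu-opioid receptor | Schedule: Fluo4 dye loading 45 min at room temperature, 110 s recording | Measured by: Kinetic Fluo4 calcium fluorescence, 5 s baseline at 1 Hz | Evaluation: B score of integrated ratio | Controls: Buffer (low) and maximal DAMGO (high)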
Yeast superoxide: reduction of superoxide in aged yeast, primary screen, HTS | superoxide response (% of plate mean), % at 10 µM | 0.18% of 330,000 active | S. cerevisiae aged cells, superoxide DHE fluorescence; hits give low values;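 active = superoxide response under a set limit, about three screen SD below normal, cut at about 65% in these data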;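 also: yeast aged for seven days with compound at 30 °C before DHE staining; 100% = average MFI of all compound-treated wells on the plate with controls excluded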
TRPC4 PAM: positive allosteric modulators of TRPC4, primary screen, cell-based, mouse TRPC4beta, HEK293 mu-opioid, Fluo-4 calcium | Short transient receptor potential channel 4 (Mus musculus), Q9QUQ5 | DAMGO EC20, Fluo-4 Ca2+ flux; hits give high values | B-score at 10 µM | 0.42% of 310,000 active | AID 2227, 2009;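 active = B-score of calcium response area above 5 SD of library B-scores, with initial fluorescence ratio within 5 SD of library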;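 also: B-score of integrated fluorescence ratio over time as area under calcium response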
TRPC4 block: inhibitors of mouse TRPC4 channel, primary screen, Fluo4 calcium, HEK293 TRPC4beta/mu-opioid cells; DAMGO-evoked Fluo4 calcium flux; hits give low values; B-score at 10 µM; 0.39% of 300,000 active;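 active = B-score over 3 SD under the library average, no early fluorescence shift, positive overall ratio signal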
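Assay system: Stable TRPC4beta/mu-opioid receptor HEK293 cells | Reagent: DAMGO in two steps, submaximal then maximal | Compound dosing: Single concentration per test compound | Signal: Fluo4 Ca2+ flux fluorescence | Evaluation: Per-well B score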
Starred values were filed as active, the others as inactive; i = inactive.

SMILES	TRPC6 act	TRPC6 inhibitor	TRPC4 act	Yeast superoxide	TRPC4 PAM	TRPC4 block
Cc1onc(-c2ccccc2Cl)c1C(=O)N1CCN(C/C=C/c2ccccc2)CC1	i	i	101*	93	i	i
CCC1(C)Cc2c(C#N)c(N)n(N)c(=S)c2CO1 (centres undefined)	i	i	i	109	i	i
Cc1c(Cl)c(C(=O)Nc2nc3ccccc3n2CCN2CCCCC2)nn1C	i	-8.2*	i	93	i	i
Fc1ccc(-[n+]2nc(Nc3ccccc3)sc2-c2c(Cl)cccc2Cl)cc1	i	i	55*	104	i	i
CN(C)CCN(C(=O)c1ccccc1Cl)c1nc2c(Cl)cccc2s1	i	i	i	108	i	i
CCn1c(=O)cc(OCC(=O)NCCCN2CC(C)CC(C)C2)c2ccccc21 (centres undefined)	i	i	90*	97	i	i
CCn1c(=O)cc(OCC(=O)NCCCN2CCC(C)CC2)c2ccccc21	i	i	i	94	i	i
Cc1ccc([N+](=O)[O-])cc1N=Nc1c(C)[nH]n(C(N)=S)c1=O	i	i	i	106	i	i
CCCCCCOc1ccc(N2C(=O)CC(SC(=NCC)NCC)C2=O)cc1 (centres undefined)	i	i	i	65*	i	i
CC(C)Cc1nnc(NC(=O)c2ccc(N3CCCC3=O)cc2)s1	i	i	i	110	i	i
Cn1c(/N=C/c2ccccc2[N+](=O)[O-])nc2ccccc21	i	i	i	103	15*	i
COc1cccc(Cl)c1NC(=O)N1CCN(c2ccnc3cc(Cl)ccc23)CC1	i	i	i	118	i	i
NS(=O)(=O)c1ccc(Nc2nc(-c3ccc(O)cc3O)cs2)cc1	i	i	i	93	i	-6*
CC(C)OC(=O)c1c(N)n(CCCN2CCOCC2)c2nc3ccccc3nc12	i	i	i	99	i	i
[O-][n+]1c(/C=C/c2ccccc2)ccc2ccccc21	i	i	i	97	i	i
Cc1cc(SCc2cccc([N+](=O)[O-])c2)nc(=O)[nH]1	i	i	i	108	i	i
CC(C)CC(=O)N1CCN(C(=O)CCC2CCCC2)CC1	i	i	i	87	i	i
CCc1ccc(NC(=S)NC(=O)CC(C)C)cc1	i	i	i	94	i	i
O=C(Nc1cc(SCCO)cc([N+](=O)[O-])c1)c1ccc(Br)o1	i	i	i	101	i	-5*
CC(=O)N1CCN(c2ccccc2NC(=O)c2ccc3ccccc3c2)CC1	i	i	i	102	i	-5*
COc1cccc(O)c1CN1CCCC(C(=O)c2cccc(C(F)(F)F)c2)C1 (centres undefined)	i	i	i	110	i	-7*
CC(OC(=O)Cc1n[nH]c(=O)c2ccccc12)C(=O)Nc1cccc([N+](=O)[O-])c1 (centres undefined)	i	i	i	103	11*	i
N=c1c(C(=O)NCCc2ccccc2)cc2c(=O)n3ccccc3nc2n1CC1CCCO1 (centres undefined)	i	-5.1*	i	88	i	i
COc1ccc(CN2CCN(Cc3ccc(C(F)(F)F)cc3)CC2)c(OC)c1	i	i	i	126	i	-6*
Cc1ccccc1NC(=O)COc1ccc(Br)cc1C	i	i	i	120	i	i
